Reference: ChEMBL document CHEMBL5724801, “EUbOPEN Chemogenomics Library - Multiplex” (2024)
“And” between values parts separate entries of the source, which are not always exact repeats. Identical values can stand only once.

These molecules were tested on U2OS (assay: Multiplex assay against U2OS). Conditions: human, 12 h, 1 µM, compound concentration 1 uM.
Format: toxicity, cell-based
In short: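 Cells stained live at seeding with Hoechst33342, BioTracker Green Microtubule Cytoskeleton Dye, MitoTracker Red and Annexin V Alexa Fluor 680 were imaged on a CQ1 microscope at 37°C and 5% CO2 after compound addition. Their classification by CellPathfinder machine-learning gating ran from Hoechst high-intensity objects versus normal cells, to healthy, pyknosed or fragmented nuclei among normal cells, to mitotic or apoptotic among pyknosed cells. Tubulin, mitochondrial-mass and membrane-permeability phenotypes are per cents of healthy-nucleus cells.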

Compound	Population Apoptotic (%)	Population Fragmented Nuclei (%)	Population Healthy Nuclei (%)	Population Hoechst High Intensity Objects (%)	Population Membrane Permeable-Phenotype (%)	Population Mitochondria Different-Phenotype (%)	Population Mitotic Cells (%)	Population Normal (%)	Population Pyknosed Nuclei (%)	Population Tubulin-Different-Phenotype (%)
CC(C)c1ccc(/C=N/NC(=O)c2ccc(O)cc2)cc1	41.67% and 26.09%	0.58% and 4.67%	88.92% and 80%	0	2.62% and 5.83%	0% and 12.5%	58.33% and 73.91%	100	10.5% and 15.33%	1.64% and 1.67%
COc1ccc2nc3ccc(OC)cc3c(SCCCN)c2c1.Cl	33.33% and 48.15%	5.01% and 5.7%	88.22% and 80.31%	0	0.85% and 1.94%	0% and 12.26%	66.67% and 51.85%	100	6.77% and 13.99%	1.14% and 0%

Same assay, conditions: human, 12 h, 1 µM, compound concentration 1 uM

Compound	Total Cell Count
CC(C)c1ccc(/C=N/NC(=O)c2ccc(O)cc2)cc1	343 and 150
COc1ccc2nc3ccc(OC)cc3c(SCCCN)c2c1.Cl	399 and 193

Same assay, conditions: human, 12 h, 10 µM, compound concentration 10 uM

Compound	Population Apoptotic (%)	Population Fragmented Nuclei (%)	Population Healthy Nuclei (%)	Population Hoechst High Intensity Objects (%)	Population Membrane Permeable-Phenotype (%)	Population Mitochondria Different-Phenotype (%)	Population Mitotic Cells (%)	Population Normal (%)	Population Pyknosed Nuclei (%)	Population Tubulin-Different-Phenotype (%)
CC(C)c1ccc(/C=N/NC(=O)c2ccc(O)cc2)cc1	32.5% and 45%	1.02% and 0%	88.75% and 85.4%	0%	2.88% and 2.56%	0% and 5.98%	67.5% and 55%	100%	10.23% and 14.6%	2.59% and 0%
COc1ccc2nc3ccc(OC)cc3c(SCCCN)c2c1.Cl	50% and 100%	77.73% and 91.54%	21.48% and 8.25%	8.43% and 7.62%	–	–	–	91.57% and 92.38%	0.79% and 0.21%	28.57% and 40.17%

Same assay, conditions: human, 12 h, 10 µM, compound concentration 10 uM

Compound	Total Cell Count
CC(C)c1ccc(/C=N/NC(=O)c2ccc(O)cc2)cc1	391 and 137
COc1ccc2nc3ccc(OC)cc3c(SCCCN)c2c1.Cl	1388 and 1535

Same assay, conditions: human, 24 h, 1 µM, compound concentration 1 uM

Compound	Population Apoptotic (%)	Population Fragmented Nuclei (%)	Population Healthy Nuclei (%)	Population Hoechst High Intensity Objects (%)	Population Membrane Permeable-Phenotype (%)	Population Mitochondria Different-Phenotype (%)	Population Mitotic Cells (%)	Population Normal (%)	Population Pyknosed Nuclei (%)	Population Tubulin-Different-Phenotype (%)
CC(C)c1ccc(/C=N/NC(=O)c2ccc(O)cc2)cc1	30.95% and 46.15%	2.35% and 1.61%	88.68% and 84.41%	0	1.69% and 3.18%	0.48% and 8.92%	69.05% and 53.85%	100	8.97% and 13.98%	1.69% and 0.64%
COc1ccc2nc3ccc(OC)cc3c(SCCCN)c2c1.Cl	29.73% and 51.52%	3.05% and 1.4%	89.9% and 83.18%	0	0.85% and 2.81%	0% and 7.3%	70.27% and 48.48%	100	7.05% and 15.42%	1.06% and 1.69%

Same assay, conditions: human, 24 h, 1 µM, compound concentration 1 uM

Compound	Total Cell Count
CC(C)c1ccc(/C=N/NC(=O)c2ccc(O)cc2)cc1	468 and 186
COc1ccc2nc3ccc(OC)cc3c(SCCCN)c2c1.Cl	525 and 214

Same assay, conditions: human, 24 h, 10 µM, compound concentration 10 uM

Compound	Population Apoptotic (%)	Population Fragmented Nuclei (%)	Population Healthy Nuclei (%)	Population Hoechst High Intensity Objects (%)	Population Membrane Permeable-Phenotype (%)	Population Mitochondria Different-Phenotype (%)	Population Mitotic Cells (%)	Population Normal (%)	Population Pyknosed Nuclei (%)	Population Tubulin-Different-Phenotype (%)
CC(C)c1ccc(/C=N/NC(=O)c2ccc(O)cc2)cc1	51.02% and 50%	1.12% and 2.26%	89.72% and 86.44%	0%	1.88% and 2.61%	0% and 3.92%	48.98% and 50%	100%	9.16% and 11.3%	1.25% and 0%
COc1ccc2nc3ccc(OC)cc3c(SCCCN)c2c1.Cl	50% and 78.57%	75.02% and 91.84%	–	12.85% and 7.48%	–	–	50% and 21.43%	87.15% and 92.52%	0.64% and 0.94%	6.62% and 18.52%

Same assay, conditions: human, 24 h, 10 µM, compound concentration 10 uM

Compound	Total Cell Count
COc1ccc2nc3ccc(OC)cc3c(SCCCN)c2c1.Cl	1424 and 1617

Same assay, conditions: human, 48 h, 1 µM, compound concentration 1 uM

Compound	Population Apoptotic (%)	Population Fragmented Nuclei (%)	Population Healthy Nuclei (%)	Population Hoechst High Intensity Objects (%)	Population Membrane Permeable-Phenotype (%)	Population Mitochondria Different-Phenotype (%)	Population Mitotic Cells (%)	Population Normal (%)	Population Pyknosed Nuclei (%)	Population Tubulin-Different-Phenotype (%)
CC(C)c1ccc(/C=N/NC(=O)c2ccc(O)cc2)cc1	38.46% and 51.11%	2.73% and 1.73%	87.74% and 85.3%	0.1% and 0%	0.6% and 3.04%	0.12% and 6.42%	61.54% and 48.89%	99.9% and 100%	9.54% and 12.97%	0.6% and 1.35%
COc1ccc2nc3ccc(OC)cc3c(SCCCN)c2c1.Cl	46.15% and 46.51%	3.96% and 4.36%	90.62% and 82.24%	0%	1.03% and 0.76%	0% and 2.65%	53.85% and 53.49%	100%	5.42% and 13.4%	0.8% and 1.52%

Same assay, conditions: human, 48 h, 1 µM, compound concentration 1 uM

Compound	Total Cell Count
CC(C)c1ccc(/C=N/NC(=O)c2ccc(O)cc2)cc1	955 and 347
COc1ccc2nc3ccc(OC)cc3c(SCCCN)c2c1.Cl	960 and 321

Same assay, conditions: human, 48 h, 10 µM, compound concentration 10 uM

Compound	Population Apoptotic (%)	Population Fragmented Nuclei (%)	Population Healthy Nuclei (%)	Population Hoechst High Intensity Objects (%)	Population Membrane Permeable-Phenotype (%)	Population Mitochondria Different-Phenotype (%)	Population Mitotic Cells (%)	Population Normal (%)	Population Pyknosed Nuclei (%)	Population Tubulin-Different-Phenotype (%)
CC(C)c1ccc(/C=N/NC(=O)c2ccc(O)cc2)cc1	46.51% and 53.12%	4.03% and 1.37%	87.3% and 87.67%	0%	1.15% and 3.52%	0% and 5.47%	53.49% and 46.88%	100%	8.67% and 10.96%	1.39% and 0%
COc1ccc2nc3ccc(OC)cc3c(SCCCN)c2c1.Cl	45% and 53.85%	69.73% and 94.1%	–	23.54% and 11.4%	–	–	55% and 46.15%	76.46% and 88.6%	2.07% and 0.82%	6.23% and 18.52%

Same assay, conditions: human, 48 h, 10 µM, compound concentration 10 uM

Compound	Total Cell Count
COc1ccc2nc3ccc(OC)cc3c(SCCCN)c2c1.Cl	1266 and 1798
